PMC12394810 (RSC Advances, 2025)
Entries after “also recorded” stand apart in the source; their conditions may differ.

Tests used:
[1] = system: HEK-293 (human embryonic kidney cell line); assay: MTT cytotoxicity assay, HEK-293; assay type: cell-based; conditions: HEK293, 48 h, read-out: IC50 HEK-293
[2] = system: HepG2 (Human hematoma cell line); assay: MTT cytotoxicity assay, HEPG2; assay type: cell-based; conditions: HepG2, 48 h, read-out: IC50 HEPG2
In short: (§1)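 ATCC cells grown in DMEM with 10% FBS, 2 mM L-glutamine and 100 μg/mL penicillin–streptomycin at 37 °C, 5% CO2. Medium refreshed, 10 μL of 12 mM MTT stock added, then 4 h in the dark at 37 °C. Formazan dissolved in DMSO and read at 570 nm against media-only blanks. Three independent experiments; IC50 by linear regression.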

[3] = system: DU145 (human prostate cell line); assay: MTT cytotoxicity assay, DU145; assay type: cell-based; conditions: DU-145, 48 h, read-out: IC50 DU145
In short: as §1

[4] = system: SKBR-3 (human breast cancer cell line); assay: MTT cytotoxicity assay, SKBR-3; assay type: cell-based; conditions: SK-BR-3, 48 h, read-out: IC50 SKBR-3
In short: as §1

[5] = system: Swiss albino mice; assay: In vivo acute oral toxicity of compound 5n; conditions: for ALKP / Albumin / Bilirubin / Body weight / Cholesterol / Creatinine / Haemoglobin / RBC / SGOT / SGPT / Serum protein / Triglycerides / WBC: n = 6
In short: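 30 Swiss albino mice (15 male, 15 female; 22–25 g), 7-day acclimatization, 22 ± 5 °C, 12 h light/dark, standard feed and water ad libitum. Five groups of 3 male + 3 female. Single oral dose of test compound at 5, 50, 300 or 1000 mg kg−1, suspended in gum acacia and 0.7% CMC; controls received vehicle. Clinical observation, body weight, haematology, serum biochemistry, organ weights; mean ± SE, n = 6, compared with control.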

[6] = system: erythrocytes (heparinized human blood); assay: Erythrocyte osmotic fragility; assay type: cell-based; conditions: 1 μL of 10 mg mL^−1 stock, 37 °C, 30 min
[7] = system: Candida albicans MTCC 227; assay: Agar well diffusion, antifungal; assay type: cell-based
In short: (§2)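 Fungal strains kept like the bacteria (Mueller–Hinton media) but at 30 °C. Agar well diffusion per CLSI (2012): inoculum spread over the agar, 6–8 mm wells punched, and 20–100 μL test compound added per well. Plates incubated at 30 °C and zone of inhibition diameter read in mm.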

[8] = system: Candida tropicalis MTCC 230; assay: Agar well diffusion, antifungal; assay type: cell-based; conditions: 1 mg/mL, 18 hrs
In short: as §2

[9] = single acute oral dose 5, 50, 300, 1000 mg kg^−1
[10] = single oral dose 5 mg kg^−1, mean ± SE
[11] = single oral dose 50 mg kg^−1, mean ± SE
[12] = single oral dose 300 mg kg^−1, mean ± SE
[13] = single oral dose 1000 mg kg^−1, mean ± SE

N#Cc1ccccc1COc1ccccc1C(=O)/C=C/C=C/c1ccccc1 [Compound 5i, 2-((2-((2E,4E)-5-Phenylpenta-2,4-dienoyl)phenoxy)methyl) benzonitrile]
IC50 [1]: 48.2 ± 5 µM
IC50 [2]: 42 ± 2.1 µM
IC50 [3]: 68.4 ± 2.8 µM
IC50 [4]: 75.3 ± 2.1 µM

O=C(/C=C/C=C/c1ccccc1)c1ccccc1OCCBr [Compound 5n, (2E,4E)-1-(2-(2-Bromoethoxy)phenyl)-5-phenylpenta-2,4-dien-1-one]
IC50 [1]: 18.5 ± 1.1 µM
Dose well tolerated / safe as a single acute oral dose ([5]; oral): up to 1000 mg kg^−1
Gross pathology, absolute and relative organ weights [5, 9]: no significant abnormalities in absolute or relative organ weights
Morbidity, mortality, abnormal clinical signs [5, 9]: no morbidity, mortality, or abnormal clinical signs; also recorded: no morbidity, mortality
ALKP [5, 10]: 170.67 ± 13.43 U L^−1
Albumin [5, 10]: 2.55 ± 0.19 g/dL
Bilirubin [5, 10]: 0.50 ± 0.00 mg/dL
Body weight [5, 10]: 31.33 ± 1.54 g
Cholesterol [5, 10]: 113.94 ± 4.49 mg/dL
Creatinine [5, 10]: 0.92 ± 0.08 mg/dL
Haemoglobin [5, 10]: 12.74 ± 0.51 g/dL
RBC [5, 10]: 8.20 ± 0.60 million per mm^3
SGOT [5, 10]: 20.84 ± 0.88 U L^−1
SGPT [5, 10]: 16.76 ± 0.67 U L^−1
Serum protein [5, 10]: 5.85 ± 0.13 mg/mL
Triglycerides [5, 10]: 111.43 ± 4.39 mg/dL
WBC [5, 10]: 9.48 ± 0.68 1000*/mm^3
ALKP [5, 11]: 164.25 ± 13.54 U L^−1
Albumin [5, 11]: 2.58 ± 0.07 g/dL
Bilirubin [5, 11]: 0.51 ± 0.00 mg/dL
Body weight [5, 11]: 28.33 ± 0.72 g
Cholesterol [5, 11]: 110.16 ± 3.57 mg/dL
Creatinine [5, 11]: 0.86 ± 0.06 mg/dL
Haemoglobin [5, 11]: 12.68 ± 0.67 g/dL
RBC [5, 11]: 7.77 ± 0.66 million per mm^3
SGOT [5, 11]: 20.60 ± 1.71 U L^−1
SGPT [5, 11]: 18.63 ± 0.59 U L^−1
Serum protein [5, 11]: 5.76 ± 0.16 mg/mL
Triglycerides [5, 11]: 111.02 ± 5.61 mg/dL
WBC [5, 11]: 9.54 ± 0.79 1000*/mm^3
ALKP [5, 12]: 173.23 ± 14.47 U L^−1
Albumin [5, 12]: 2.55 ± 0.19 g/dL
Bilirubin [5, 12]: 0.49 ± 0.02 mg/dL
Body weight [5, 12]: 31.82 ± 0.96 g
Cholesterol [5, 12]: 111.51 ± 3.48 mg/dL
Creatinine [5, 12]: 0.90 ± 0.13 mg/dL
Haemoglobin [5, 12]: 12.68 ± 0.71 g/dL
RBC [5, 12]: 7.34 ± 0.38 million per mm^3
SGOT [5, 12]: 19.39 ± 1.51 U L^−1
SGPT [5, 12]: 18.03 ± 0.64 U L^−1
Serum protein [5, 12]: 5.86 ± 0.18 mg/mL
Triglycerides [5, 12]: 110.41 ± 3.90 mg/dL
WBC [5, 12]: 10.13 ± 0.50 1000*/mm^3
ALKP [5, 13]: 170.75 ± 6.26 U L^−1
Albumin [5, 13]: 2.70 ± 0.09 g/dL
Bilirubin [5, 13]: 0.47 ± 0.04 mg/dL
Body weight [5, 13]: 27.92 ± 1.30 g
Cholesterol [5, 13]: 107.82 ± 3.48 mg/dL
Creatinine [5, 13]: 0.97 ± 0.09 mg/dL
Haemoglobin [5, 13]: 12.42 ± 0.55 g/dL
RBC [5, 13]: 7.54 ± 0.62 million per mm^3
SGOT [5, 13]: 19.73 ± 1.43 U L^−1
SGPT [5, 13]: 17.55 ± 1.23 U L^−1
Serum protein [5, 13]: 5.93 ± 0.13 mg/mL
Triglycerides [5, 13]: 108.74 ± 2.77 mg/dL
IC50 [2]: 9.38 ± 1.6 µM
IC50 [3]: 8.72 ± 1.8 µM
MEF50 (Mean Erythrocyte Fragility; concentration of PBS at which 50% of erythrocytes undergo hemolysis) [6]: 0.457
IC50 [4]: 7.69 ± 2.8 µM

O=C(/C=C/C=C/c1ccccc1)c1ccccc1OCc1ccc(Cl)cc1 [Compound 5c, (2E,4E)-1-(2-((4-Chlorobenzyl)oxy)phenyl)-5-phenylpenta-2,4-dien-1-one]
IC50 [1]: 22.3 ± 1.2 µM
IC50 [2]: 40.17 ± 0.2 µM
IC50 [3]: 47.1 ± 4.5 µM
IC50 [4]: 30.7 ± 2 µM

O=C(/C=C/C=C/c1ccccc1)c1ccccc1OCc1ccc(F)cc1 [Compound 5e, (2E,4E)-1-(2-((4-Fluorobenzyl)oxy)phenyl)-5-phenylpenta-2,4-dien-1-one]
IC50 [1]: 49.8 ± 2.8 µM
IC50 [2]: 282 ± 5.7 µM
IC50 [3]: 278.6 ± 1.7 µM
IC50 [4]: 56.1 ± 1.8 µM

O=C(/C=C/C=C/c1ccccc1)c1ccccc1OCc1ccc(Cl)c(Cl)c1 [Compound 5b, (2E,4E)-1-(2-((3,4-dichlorobenzyl)oxy)phenyl)-5-phenylpenta-2,4-dien-1-one]
IC50 [1]: 20.4 ± 1.6 µM
IC50 [2]: 9.19 ± 0.6 µM
IC50 [3]: 17.9 ± 3.4 µM
MEF50 (Mean Erythrocyte Fragility; concentration of PBS at which 50% of erythrocytes undergo hemolysis) [6]: 0.538
IC50 [4]: 22.4 ± 2.4 µM

COc1cccc2c1C(=O)c1c(O)c3c(c(O)c1C2=O)C[C@@](O)(C(=O)CO)C[C@@H]3O[C@H]1C[C@H](N)[C@H](O)[C@H](C)O1 [Doxorubicin, reference compound]
IC50 [2]: 2.5 ± 1.42 µM
IC50 [3]: 0.45 ± 0.52 µM
IC50 [4]: 0.7 ± 0.56 µM

Cc1ccc(COc2ccccc2C(=O)/C=C/C=C/c2ccccc2)cc1 [Compound 5j, (2E,4E)-1-(2-((4-Methylbenzyl)oxy)phenyl)-5-phenylpenta-2,4-dien-1-one]
IC50 [1]: 23.6 ± 1.4 µM
IC50 [2]: 25.7 ± 1.5 µM
IC50 [3]: 21.3 ± 5.6 µM
IC50 [4]: 7.87 ± 2.1 µM

CCCCCCOc1ccccc1C(=O)/C=C/C=C/c1ccccc1 [Compound 5l, (2E,4E)-1-(2-(Hexyloxy)phenyl)-5-phenylpenta-2,4-dien-1-one]
IC50 [1]: 98 ± 10.1 µM
IC50 [2]: 46.7 ± 2.2 µM
IC50 [3]: 29 ± 2.1 µM
Zone of inhibition Candida albicans ([7]; 1 mg/mL, 18 hrs): showed activity
zone of inhibition at 1000 µg/mL ([7]; Candida albicans, MTCC227, 18 h, read-out: Zone of inhibition Candida albicans): 8 mm
Zone of inhibition Candida tropicalis [8]: showed activity
IC50 [4]: 23.5 ± 4.1 µM

O=c1c(O)c(-c2ccc(O)c(O)c2)oc2cc(O)cc(O)c12 [Quercetin, reference compound]
MEF50 (Mean Erythrocyte Fragility; concentration of PBS at which 50% of erythrocytes undergo hemolysis) [6]: 0.431
